This is an account of results in ChEMBL document CHEMBL1128343, “Synthesis, properties, and pharmacokinetic studies of N2-phenylguanine derivatives as inhibitors of herpes simplex virus thymidine kinases” (J Med Chem, 1995).

Data set [1] deals with T1, Thymidine kinase (Human herpesvirus 2, UniProt Q6L709).
T1 sequence (Q6L709 whole entry): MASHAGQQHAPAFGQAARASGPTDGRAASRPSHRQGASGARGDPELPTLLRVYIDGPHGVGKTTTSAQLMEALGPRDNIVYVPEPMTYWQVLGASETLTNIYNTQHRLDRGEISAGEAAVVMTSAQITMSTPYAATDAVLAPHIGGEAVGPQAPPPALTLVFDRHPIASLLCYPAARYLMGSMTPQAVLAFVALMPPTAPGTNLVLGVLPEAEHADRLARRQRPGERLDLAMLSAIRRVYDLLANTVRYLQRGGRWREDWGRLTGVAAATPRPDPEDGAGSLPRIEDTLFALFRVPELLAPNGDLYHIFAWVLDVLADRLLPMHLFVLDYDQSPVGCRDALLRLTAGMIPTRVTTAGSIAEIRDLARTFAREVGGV
The data set is described as follows: Inhibition of HSV-2 thymidine kinase, 2 uM [3H]thymidine and ATP as phosphate donor. Further details: species or system Human alphaherpesvirus 2. In outline:
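TK purified by affinity column from HSV2-infected HeLa cells. Activity measured by DE-81 filter binding as phosphorylation of limiting 2 µM [3H]TdR with ATP as phosphate donor. Inhibitors were diluted from DMSO stocks, with matching DMSO in controls.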

In data set [2] the target is T2, Thymidine kinase (Human alphaherpesvirus 1, UniProt Q9QNF7).
T2 sequence (Q9QNF7 whole entry): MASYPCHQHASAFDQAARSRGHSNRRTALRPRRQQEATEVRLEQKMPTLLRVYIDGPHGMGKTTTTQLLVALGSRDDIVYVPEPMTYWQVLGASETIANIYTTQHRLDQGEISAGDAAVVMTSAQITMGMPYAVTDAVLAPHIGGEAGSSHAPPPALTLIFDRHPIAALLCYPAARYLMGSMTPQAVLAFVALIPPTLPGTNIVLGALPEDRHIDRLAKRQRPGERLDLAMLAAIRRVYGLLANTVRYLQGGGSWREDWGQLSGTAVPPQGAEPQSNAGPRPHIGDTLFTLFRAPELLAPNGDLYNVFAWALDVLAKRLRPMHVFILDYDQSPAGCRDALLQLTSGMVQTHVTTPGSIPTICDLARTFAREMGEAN
The data set is described as follows: Inhibition of HSV-1 thymidine kinase, 1 uM [3H]thymidine and ATP as phosphate donor.

Data set [3] relates to Mus musculus. The data set is described as follows: Plasma concentration at time-0 was measured in mice at 100 mg/kg after intraperitoneal administration with saline(pH=11.4) as vehicle. Details: dose 100 mg/kg, route intraperitoneal. As to conditions: in vivo, ip, pH 11.4, 100 mg/kg, read-out: Co. Format: ADME, organism-based. In outline:
(§1)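 Male CD-1 mice (~25 g) received 100 mg/kg ip as a solution in saline pH 11.4 or 90% DMSO. Plasma was collected at intervals after decapitation, diluted 10-fold and stored at −21 °C. Drug was measured by C8 reverse-phase HPLC with UV at 275 nm against spiked-plasma standards (0.11–56 µM). C0 and ke came from least-squares regression of the terminal log-linear phase; t1/2 = ln2/ke.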

The subject of data set [4] is Mus musculus. The data set is described as follows: Plasma concentration at time-0 was measured in mice at 40 mg/kg after intravenous administration with saline(pH=11.4) as vehicle. In kind it is ADME, organism-based. Details: dose 40 mg/kg, route intravenous. Conditions: in vivo, pH 11.4, 40 mg/kg, read-out: Co. In outline:
(§2)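 Male CD-1 mice (~25 g) received 40 mg/kg iv via the tail vein, dissolved at 10 mg/mL in saline pH 11.4 or 90% aqueous DMSO. Blood was taken at intervals after decapitation, and plasma was diluted 10-fold. Drug was quantified by C8 reverse-phase HPLC with UV at 275 nm. C0 and ke came from a log-linear fit of all points; t1/2 = ln2/ke and Vd = dose/C0.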

Data set [5] is described as follows: Volume of distribution in mice plasma was determined at 40 mg/kg after intravenous administration with saline(pH=11.4) as vehicle. Format: ADME, organism-based. Details: dose 40 mg/kg, route intravenous. As to conditions: mouse. Summed up: as §2
Data set [6] in a line: Half life in mice plasma was determined at 40 mg/kg after intravenous administration with saline(pH=11.4) as vehicle. In kind it is ADME, organism-based. Further details: dose 40 mg/kg, route intravenous. As to conditions: mouse. In outline: as §2
Data set [7] in a line: Half life in mice plasma was determined at 100 mg/kg after intraperitoneal administration with saline(pH=11.4) as vehicle. In kind it is ADME, organism-based. Details: dose 100 mg/kg, route intraperitoneal. Conditions: mouse, ip. Summed up: as §1
Data set [8] relates to Mus musculus. Put plainly: Plasma concentration at time-0 was measured in mice at 40 mg/kg after intravenous administration with 90% DMSO as vehicle. In kind it is ADME, organism-based. As to conditions: in vivo, read-out: Co. Further details: dose 40 mg/kg, route intravenous. In outline: as §2
Data set [9] is described as follows: Volume of distribution in mice plasma was determined at 40 mg/kg after intravenous administration with 90% DMSO as vehicle. Conditions: mouse. In kind it is ADME, organism-based. Details: dose 40 mg/kg, route intravenous. In outline: as §2
Data set [10] is described as follows: Half life in mice plasma was determined at 40 mg/kg after intravenous administration with 90% DMSO as vehicle. Format: ADME, organism-based. Further details: dose 40 mg/kg, route intravenous. Conditions: mouse. In outline: as §2
Data set [11] in a line: Half life in mice plasma was determined at 100 mg/kg after intraperitoneal administration with 90% DMSO as vehicle. As to conditions: mouse, ip.
Data set [12] relates to Mus musculus. The data set is described as follows: Plasma concentration at time-0 was measured in mice at 100 mg/kg after intraperitoneal administration with 90% DMSO as vehicle. Conditions: in vivo, ip, read-out: Co.
Data set [13] deals with Mus musculus. Put plainly: Plasma concentration at time-0 was measured in mice at 100 mg/kg after intraperitoneal administration with 90% DMSO as vehicle. Further details: dose 100 mg/kg, route intraperitoneal. As to conditions: in vivo, ip, read-out: Co. In kind it is ADME, organism-based. In outline:
as §1

The structures appear in SMILES notation.

One may read the IC50 as the midpoint of a concentration-inhibition curve. A lower IC50 goes with greater potency in that assay. As a reminder, the Vd is a proportionality between amount in the body and measured concentration, not a real space. Low readings indicate confinement near the circulation, high ones extensive tissue distribution. Broadly, the half-life is the time in which the quantity being followed falls by half. High values mean slow loss, low ones fast loss.

Turning to `O=c1[nH]c(Nc2cccc(CC(F)(F)F)c2)nc2nc[nH]c12`, the IC50 at Thymidine kinase [1] was determined as 1000 nM; against Thymidine kinase [2], 450 nM.
The corresponding values for `O=c1[nH]c(Nc2cccc(C(F)F)c2)nc2nc[nH]c12` are 3900 nM and 2800 nM.
Regarding `C=CCn1cnc2c(=O)[nH]c(Nc3ccccc3)nc21`, 180 nM corresponded to half-maximal inhibition against Thymidine kinase [1] (IC50).
Take `O=c1[nH]c(Nc2ccccc2)nc2c1ncn2CC(O)CSCCO` (stereo unspecified): the IC50 against Thymidine kinase [1] and at Thymidine kinase [2] was 1600 nM in each case.
Take `O=C(O)Cn1cnc2c(=O)[nH]c(Nc3ccccc3)nc21`: the IC50 against Thymidine kinase [1] was 9800 nM; against Thymidine kinase [2] it was 12400 nM.
With `O=c1[nH]c(Nc2cccc(OC(F)(F)F)c2)nc2nc[nH]c12`, the IC50 came to 6300 nM against Thymidine kinase [1] and 2300 nM on Thymidine kinase [2].
The corresponding values for `O=c1[nH]c(Nc2cccc(C(Cl)C(F)(F)Cl)c2)nc2nc[nH]c12` (stereo unspecified) are 470 nM and 650 nM.
For the molecule `COCCn1cnc2c(=O)[nH]c(Nc3ccccc3)nc21`, the IC50 on Thymidine kinase [1] is 2700 nM; against Thymidine kinase [2], 610 nM.
For `O=c1[nH]c(Nc2cccc(C(Cl)=C(Cl)Cl)c2)nc2[nH]cnc12` the same measures were 70000 nM and 70000 nM.
As for `O=c1[nH]c(Nc2ccccc2)nc2c1ncn2CC(O)CO` (stereo unspecified), the IC50 against Thymidine kinase [1] stood at 3500 nM; against Thymidine kinase [2], 1700 nM.
Take `O=C1N=C(Nc2cccc(C(F)(F)F)c2)N=C2C1N=CN2[C@H]1C[C@H](O)[C@@H](CO)O1` (stereo partly specified): the results for the IC50 against Thymidine kinase [1] and on Thymidine kinase [2] were 2000 nM and 4000 nM, respectively.
Take `O=C1N=C(Nc2ccccc2)N=C2C1N=CN2[C@H]1C[C@H](O)[C@@H](CO)O1` (stereo partly specified): the concentration in the data set with Mus musculus [3] worked out at 11.7 µM; with Mus musculus [4], 174 µM. For the same molecule, in data set [5], the Vd came to 0.4 L/kg. Moreover, the half-life stood at 7.5 min in [6] and 60 min in [7].
On to `O=c1[nH]c(Nc2ccccc2)nc2c1ncn2CCO`, for which the concentration came to 44.7 µM in the data set with Mus musculus [8] and 100 µM in the data set with Mus musculus [12]. In data set [9], the Vd stood at 3.3 L/kg. Moreover, the half-life in data set [10] amounted to 15 min; in data set [11], 21 min.
Take `O=c1[nH]c(Nc2cccc(C(F)(F)F)c2)nc2nc[nH]c12`: the concentration in the data set with Mus musculus [3] was determined as 10.2 µM; in the data set on Mus musculus [4] it was 54.2 µM. Further, the Vd in data set [5] is 3 L/kg. The molecule also yielded a half-life in data set [6] of 25 min.
Regarding `O=c1[nH]c(Nc2ccccc2)nc2c1ncn2CCCCO`, the concentration in the data set with Mus musculus [13] was 30.5 µM; in the data set on Mus musculus [8], 49.5 µM. Further, in data set [9], the volume of distribution (Vd) amounted to 2.7 L/kg. Further, the half-life in data set [10] is 14 min.
For the molecule `OCCn1cnc2c(O)nc(Nc3cccc(C(F)(F)F)c3)nc21`, the IC50 against Thymidine kinase [1] stood at 20400 nM; against Thymidine kinase [2], 4700 nM.
